The source made the active and inactive calls. The calls are words filed in the database; no cut-off is given here.
How the values were obtained:
Rattus norvegicus [1] = experiment: Reduction in water intake in Wistar rat at 2 mg/kg, ip administered 30 mins before lights off measured 6 hrs after lights off relative to vehicle-treated control; assay type: functional, organism-based; set-up: dose 2 mg/kg
Summary of the method: (§1)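 Wistar rats had free access to 1% w/v sucrose solution, water and regular chow. On test day they were split into groups of n = 15, matched on body weight and on sucrose and food intake over the prior 3 days. Drug was suspended in saline with 0.05% v/v Tween 80 and given ip at 0, 1 or 2 mg/kg (3 mL/kg), 30 min before lights off. Data were analysed by ANOVA with Newman-Keuls test.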

Homo sapiens [2] = species: Homo sapiens; experiment: Selectivity index, ratio of Ki for recombinant human CB2 receptor to Ki for recombinant human CB1 receptor
Summary of the method: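 Index computed as Ki(CB2)/Ki(CB1). Each Ki comes from [3H]-CP-55,940 displacement on transfected HEK membranes (0.14 nM radioligand for CB1, 0.084 nM for CB2) via Cheng-Prusoff.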

Cannabinoid receptor 1 = Cannabinoid receptor 1 (Homo sapiens, UniProt P21554); experiment: Displacement of [3H]CP-55,940 from recombinant human CB1 receptor expressed in HEK cells; assay type: cell-based, HEK293
Sequence of Cannabinoid receptor 1 (P21554 whole entry): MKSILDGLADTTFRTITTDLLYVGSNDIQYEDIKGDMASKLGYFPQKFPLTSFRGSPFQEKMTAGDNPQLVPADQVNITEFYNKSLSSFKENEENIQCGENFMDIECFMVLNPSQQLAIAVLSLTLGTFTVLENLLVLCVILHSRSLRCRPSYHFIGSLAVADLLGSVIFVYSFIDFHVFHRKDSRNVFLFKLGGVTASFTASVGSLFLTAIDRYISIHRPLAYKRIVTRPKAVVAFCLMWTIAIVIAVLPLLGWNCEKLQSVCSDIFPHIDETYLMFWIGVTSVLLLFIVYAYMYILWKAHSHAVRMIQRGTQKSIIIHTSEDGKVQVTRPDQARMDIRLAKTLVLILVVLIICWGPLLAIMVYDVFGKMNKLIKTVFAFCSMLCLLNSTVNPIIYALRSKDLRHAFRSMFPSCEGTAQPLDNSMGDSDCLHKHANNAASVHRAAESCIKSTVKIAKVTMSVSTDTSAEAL
Summary of the method: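 Competition binding on membranes of HEK cells transfected with human CB1, using [3H]-CP-55,940 at 0.14 nM (radioligand Kd 0.18 nM). Displacement curves give IC50, converted to Ki by the Cheng-Prusoff equation. Reference ligands run in parallel.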

Rattus norvegicus [3] = experiment: Reduction in sucrose intake in Wistar rat at 2 mg/kg, ip administered 30 mins before lights off measured 6 hrs after lights off relative to vehicle-treated control; assay type: functional; set-up: scale not given: the % may be the effect or the level left; conditions: route intraperitoneal; summary of the method: as §1
Cannabinoid receptor 2 = Cannabinoid receptor 2 (Homo sapiens, UniProt P34972); experiment: Displacement of [3H]CP-55,940 from recombinant human CB2 receptor expressed in HEK cells; assay type: cell-based, HEK293
Sequence of Cannabinoid receptor 2 (P34972 whole entry): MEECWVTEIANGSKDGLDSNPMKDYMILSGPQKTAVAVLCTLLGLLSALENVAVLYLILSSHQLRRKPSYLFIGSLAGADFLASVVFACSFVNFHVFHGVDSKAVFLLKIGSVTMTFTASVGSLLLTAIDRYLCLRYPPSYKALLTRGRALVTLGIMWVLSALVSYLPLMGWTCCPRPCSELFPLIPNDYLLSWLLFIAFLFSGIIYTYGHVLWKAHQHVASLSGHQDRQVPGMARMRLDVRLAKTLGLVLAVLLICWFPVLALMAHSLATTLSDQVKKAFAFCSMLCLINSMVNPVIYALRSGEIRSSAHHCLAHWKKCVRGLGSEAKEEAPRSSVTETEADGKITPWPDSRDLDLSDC
Summary of the method: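 Competition binding on membranes of HEK cells transfected with human CB2, using [3H]-CP-55,940 at 0.084 nM (radioligand Kd 0.31 nM). Displacement curves give IC50, converted to Ki by the Cheng-Prusoff equation. Reference ligands run in parallel.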

Homo sapiens [4] = species: Homo sapiens; experiment: Selectivity index, ratio of Ki for recombinant human CB1 receptor to Ki for recombinant human CB2 receptor
Summary of the method: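 Index computed as Ki(CB1)/Ki(CB2). Each Ki comes from [3H]-CP-55,940 displacement on transfected HEK membranes (0.14 nM radioligand for CB1, 0.084 nM for CB2) via Cheng-Prusoff.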

Rattus norvegicus [5] = experiment: Reduction in food intake in Wistar rat at 2 mg/kg, ip administered 30 mins before lights off measured 6 hrs after lights off relative to vehicle-treated control; assay type: functional, organism-based; set-up: dose 2 mg/kg; summary of the method: as §1

Row | Compound | Activity (Rattus norvegicus [1]) | Ratio Ki (Homo sapiens [2]) | Ki (Cannabinoid receptor 1) [nM] | Activity (Rattus norvegicus [3]) [%] | Ki (Cannabinoid receptor 2) [nM] | Ratio Ki (Homo sapiens [4]) | Activity (Rattus norvegicus [5])
1 | Cc1c(C(=O)NC2CCCCC2)nn(-c2ccc(Cl)cc2Cl)c1-n1cc2c(c1)CCCC2 | inactive | 164 | 2.3 | 25 | 376 | 0.006 | inactive
2 | CCc1c(C(=O)NCc2ccc(Cl)c(Cl)c2)nn(-c2ccc(Cl)c(Cl)c2)c1-n1c(C)ccc1C |  | 0.118 | 966 |  | 114 | 8.49 | 
3 | Cc1c(C(=O)NC2CCCCC2)nn(-c2ccc(Cl)cc2Cl)c1-n1c(Cl)ccc1Cl |  | 2 | 9.4 |  | 19.1 | 0.49 | 
4 | CCc1c(C(=O)NC2CCCCC2)nn(-c2ccc(Cl)c(Cl)c2)c1-n1cccc1 |  | 0.033 | 15.3 |  | 0.51 | 30 | 
5 | Cc1c(C(=O)NC2CCCCC2)nn(-c2ccc(Cl)c(Cl)c2)c1-n1c(Cl)ccc1Cl |  | 0.23 | 5.6 |  | 1.3 | 4.31 | 
6 | Cc1c(C(=O)NCc2ccc(Cl)c(Cl)c2)nn(-c2ccc(Cl)cc2Cl)c1-n1c(Cl)ccc1Cl |  | 2 | 66.1 |  | 135 | 0.49 | 
7 | Cc1c(C(=O)NC2CCCCC2)nn(-c2ccc(Cl)cc2Cl)c1-n1cccc1Cl |  | 2.4 | 7.7 |  | 18.3 | 0.4 | 
8 | CCc1c(C(=O)NC2CCCCC2)nn(-c2ccc(Cl)cc2Cl)c1-n1cccc1 |  | 5.3 | 3 |  | 15.8 | 0.19 | 
9 | CCc1c(C(=O)NCc2ccc(Cl)c(Cl)c2)nn(-c2ccc(Cl)c(Cl)c2)c1-n1cccc1 |  | 0.065 | 454 |  | 29.6 | 15.3 | 
10 | CCc1c(C(=O)NC2CCCCC2)nn(-c2ccc(Cl)cc2Cl)c1-n1c(C)ccc1C |  | 112 | 6.7 |  | 754 | 0.009 | 
11 | Cc1c(C(=O)NC2CCCCC2)nn(-c2ccc(Cl)c(Cl)c2)c1-n1cccc1Cl |  | 0.11 | 8.6 |  | 0.9 | 9.56 | 
12 | Cc1c(C(=O)NCc2ccc(Cl)c(Cl)c2)nn(-c2ccc(Cl)cc2Cl)c1-n1cccc1Cl |  | 3.9 | 25.2 |  | 98.5 | 0.26 | 
13 | CCc1c(C(=O)NCc2ccc(Cl)c(Cl)c2)nn(-c2ccc(Cl)cc2Cl)c1-n1c(C)ccc1C |  | 1.06 | 56.1 |  | 53.1 | 0.94 | 
14 | Cc1c(C(=O)NCc2ccc(Cl)c(Cl)c2)nn(-c2ccc(Cl)c(Cl)c2)c1-n1cccc1Cl |  | 0.73 | 74.1 |  | 53.9 | 1.38 | 
15 | Cc1c(C(=O)NCc2ccc(Cl)c(Cl)c2)nn(-c2ccc(Cl)cc2Cl)c1-n1cc2c(c1)CCCC2 |  | 1.6 | 45.9 |  | 72.9 | 0.63 | 
16 | CCc1c(C(=O)NC2CCCCC2)nn(-c2ccc(Cl)c(Cl)c2)c1-n1c(C)ccc1C |  | 0.035 | 48 |  | 1.7 | 28.2 | 
17 | CCc1ccc(CC)n1-c1c(C)c(C(=O)NC2CCCCC2)nn1-c1ccc(Cl)c(Cl)c1 |  | 3 | 136 |  | 410 | 0.33 | 
18 | Cc1c(C(=O)NCc2ccc(Cl)c(Cl)c2)nn(-c2ccc(Cl)c(Cl)c2)c1-n1c(Cl)ccc1Cl |  | 2.9 | 55.6 |  | 162 | 0.34 | 
19 | CCc1ccc(CC)n1-c1c(C)c(C(=O)NCc2ccc(Cl)c(Cl)c2)nn1-c1ccc(Cl)c(Cl)c1 |  |  | > 10000 |  | > 10000 |  | 
20 | CCc1c(C(=O)NCc2ccc(Cl)c(Cl)c2)nn(-c2ccc(Cl)cc2Cl)c1-n1cccc1 |  | 9.3 | 48.7 |  | 455 | 0.11 | 

From ChEMBL document CHEMBL1909537, “1-Aryl-5-(1H-pyrrol-1-yl)-1H-pyrazole-3-carboxamide: an effective scaffold for the design of either CB1 or CB2 receptor ligands” (Eur J Med Chem, 2011)
